How the values were obtained:
[1] = tested on: Rattus norvegicus; assay: (§1) Antagonistic potency of compound after subcutaneous administration in rats; type: functional
Method in brief: (§2)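 Rats, 10 animals per dose level. Drugs were given as bases in saline vehicle, sc or orally. Antagonist activity was read in the hot-water tail-flick test. AD50 values were reported with limits.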

[2] = tested on: Rattus norvegicus; assay: as §1; type: functional; remark: listed apart in the source
[3] = species on record: Mus musculus; assay: Concentration required for antagonistic activity of normorphine in the mouse vas deferens at the dose ratio of 2.; type: functional
[4] = species on record: Mus musculus; assay: Concentration required for antagonistic activity of Met-enkephalin in the mouse vas deferens at the dose ratio of 2.; type: functional
[5] = tested on: Rattus norvegicus; assay: Antagonistic potency of compound after oral administration in rats; type: functional; method in brief: as §2
[6] = species on record: Rattus norvegicus; assay: Duration of action of compound was determined at the AD99 dose level in rats; type: functional
Method in brief: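 Rats, 10 per dose level; bases in saline vehicle given sc. Antagonism was followed in the hot-water tail-flick test at the AD99 dose, which was extrapolated from AD50 values. Duration of action is given in hours.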

[7] = Partition coefficient (logP); type: physicochemical; details: octanol/water
[8] = target: T1, Opioid receptor (Rattus norvegicus, UniProt P33533+P34975+P33535); assay: Inhibition of stereospecific [3H]diprenorphine binding to opioid receptors of rat brain homogenates by 50% in the absence of Na
[9] = In vitro narcotic agonist potency of compound as ratio to normorphine (=1) was assessed in mouse vas deferens; type: functional
[10] = target: T1, Opioid receptor; assay: Inhibition of stereospecific [3H]diprenorphine binding to opioid receptors of rat brain homogenates by 50% in the presence of Na
[11] = species on record: Mus musculus; assay: Concentration required for antagonistic activity of Met-enkephalin in the mouse vas deferens at the dose ratio of 2; type: functional

Row | SMILES | AD50 [1] | AD99 [2] | Concentration [3] | Concentration [4] | AD50 [5] | Duration [6] | logP [7] | IC50 [8] | Potency ratio [9] | IC50 [10] | logP ([7]; read-out: logP) | Concentration [11]
1 | O=C1CC[C@@]2(O)[C@H]3Cc4ccc(O)c5c4[C@@]2(CCN3CC2CC2)[C@H]1O5 [NALTREXONE] | 0.009 mg/kg | 0.05 mg/kg | 0.165 ng/mL | 9 ng/mL | 1.35 mg/kg | 5 h | 3.047 | – | – | – | – | –
2 | CCO[C@@]12CCC(=O)[C@@H]3Oc4c(O)ccc5c4[C@@]31CCN(CC1CC1)C2C5 | 0.005 mg/kg | 0.14 mg/kg | 0.07 ng/mL | 4.1 ng/mL | 1.5 mg/kg | 4 h | – | 8 nM | <0.12 | 3.8 nM | 3.58 | –
3 | C=CCN1CC[C@]23c4c5ccc(O)c4O[C@H]2C(=O)CC[C@@]3(OC)C1C5 | 0.041 mg/kg | 0.15 mg/kg | 0.46 ng/mL | – | >30 mg/kg | 4 h | – | – | – | – | 2.52 | 7.3 ng/mL
4 | C=CCN1CC[C@]23c4c5ccc(O)c4O[C@H]2C(=O)CC[C@@]3(O)[C@H]1C5 [NALOXONE] | 0.023 mg/kg | 0.1 mg/kg | 0.51 ng/mL | 10.1 ng/mL | 13 mg/kg | 3 h | – | – | – | – | 1.91 | –
5 | CO[C@@]12CCC(=O)[C@@H]3Oc4c(O)ccc5c4[C@@]31CCN(CC1CC1)[C@@H]2C5 | 0.019 mg/kg | 0.25 mg/kg | 0.26 ng/mL | 11.5 ng/mL | 4.4 mg/kg | 8 h | – | 18 nM | <0.063 | 16 nM | 3.05 | –
6 | C=CCN1CC[C@]23c4c5ccc(O)c4O[C@H]2C(=O)CC[C@@]3(OCC)C1C5 | 0.034 mg/kg | 0.14 mg/kg | 0.33 ng/mL | 7.9 ng/mL | 3.8 mg/kg | 6 h | – | – | – | – | 3.05 | –

Source: ChEMBL document CHEMBL1122000 (J Med Chem, 1982)
